The values below come from ChEMBL document CHEMBL4382221, “First-in-class DAPK1/CSF1R dual inhibitors: Discovery of 3,5-dimethoxy-N-(4-(4-methoxyphenoxy)-2-((6-morpholinopyridin-3-yl)amino)pyrimidin-5-yl)benzamide as a potential anti-tauopathies agent” (Eur J Med Chem, 2019).

Calls of active or inactive are those of the source. The rule behind the calls is not given here. Where only a bound is given, the exact number is not on record here.

For data set [1], the target named is T1, Macrophage colony-stimulating factor 1 receptor (Homo sapiens, UniProt P07333). The experiment in a line: Inhibition of human CSF1R using poly[Glu:Tyr] (4:1) as substrate after 120 mins in presence of 100 uM [gamma-33P]-ATP by filtration method. In a few lines:
(§1)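 CSF1R radiometric kinase assay with dose-response curves at 1, 10 and 100 μM ATP. IC50 was calculated at each ATP concentration, and Ki was derived.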

The target in data set [2] is T1, Macrophage colony-stimulating factor 1 receptor. Kind of data set: Inhibition of human CSF1R at 10 uM using poly[Glu:Tyr] (4:1) as substrate after 120 mins in presence of 10 uM [gamma-33P]-ATP by filtration method relative to control. In a few lines:
(§2)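 Radiometric HotSpot assay measuring substrate phosphorylation directly, with 10 μM ATP. Single-dose screen at 10 μM in duplicate, reported as mean % inhibition from two independent experiments.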

Data set [3] deals with T2, Death-associated protein kinase 1 (Homo sapiens, UniProt P53355). The experiment in a line: Inhibition of human DAPK1 (1 to 363 residues) using KKLNRTLSFAEPG as substrate after 120 mins in presence of 10 uM [gamma-33P]-ATP by filtration method. In outline: (§3)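 Radiometric HotSpot assay with direct measurement of phosphorylated substrate at 10 μM ATP. IC50 was taken from a duplicate 10-dose series, 3-fold dilutions starting at 20 μM, reported as mean.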
Target sequence in this assay (P53355 whole entry, the tested form may be a part): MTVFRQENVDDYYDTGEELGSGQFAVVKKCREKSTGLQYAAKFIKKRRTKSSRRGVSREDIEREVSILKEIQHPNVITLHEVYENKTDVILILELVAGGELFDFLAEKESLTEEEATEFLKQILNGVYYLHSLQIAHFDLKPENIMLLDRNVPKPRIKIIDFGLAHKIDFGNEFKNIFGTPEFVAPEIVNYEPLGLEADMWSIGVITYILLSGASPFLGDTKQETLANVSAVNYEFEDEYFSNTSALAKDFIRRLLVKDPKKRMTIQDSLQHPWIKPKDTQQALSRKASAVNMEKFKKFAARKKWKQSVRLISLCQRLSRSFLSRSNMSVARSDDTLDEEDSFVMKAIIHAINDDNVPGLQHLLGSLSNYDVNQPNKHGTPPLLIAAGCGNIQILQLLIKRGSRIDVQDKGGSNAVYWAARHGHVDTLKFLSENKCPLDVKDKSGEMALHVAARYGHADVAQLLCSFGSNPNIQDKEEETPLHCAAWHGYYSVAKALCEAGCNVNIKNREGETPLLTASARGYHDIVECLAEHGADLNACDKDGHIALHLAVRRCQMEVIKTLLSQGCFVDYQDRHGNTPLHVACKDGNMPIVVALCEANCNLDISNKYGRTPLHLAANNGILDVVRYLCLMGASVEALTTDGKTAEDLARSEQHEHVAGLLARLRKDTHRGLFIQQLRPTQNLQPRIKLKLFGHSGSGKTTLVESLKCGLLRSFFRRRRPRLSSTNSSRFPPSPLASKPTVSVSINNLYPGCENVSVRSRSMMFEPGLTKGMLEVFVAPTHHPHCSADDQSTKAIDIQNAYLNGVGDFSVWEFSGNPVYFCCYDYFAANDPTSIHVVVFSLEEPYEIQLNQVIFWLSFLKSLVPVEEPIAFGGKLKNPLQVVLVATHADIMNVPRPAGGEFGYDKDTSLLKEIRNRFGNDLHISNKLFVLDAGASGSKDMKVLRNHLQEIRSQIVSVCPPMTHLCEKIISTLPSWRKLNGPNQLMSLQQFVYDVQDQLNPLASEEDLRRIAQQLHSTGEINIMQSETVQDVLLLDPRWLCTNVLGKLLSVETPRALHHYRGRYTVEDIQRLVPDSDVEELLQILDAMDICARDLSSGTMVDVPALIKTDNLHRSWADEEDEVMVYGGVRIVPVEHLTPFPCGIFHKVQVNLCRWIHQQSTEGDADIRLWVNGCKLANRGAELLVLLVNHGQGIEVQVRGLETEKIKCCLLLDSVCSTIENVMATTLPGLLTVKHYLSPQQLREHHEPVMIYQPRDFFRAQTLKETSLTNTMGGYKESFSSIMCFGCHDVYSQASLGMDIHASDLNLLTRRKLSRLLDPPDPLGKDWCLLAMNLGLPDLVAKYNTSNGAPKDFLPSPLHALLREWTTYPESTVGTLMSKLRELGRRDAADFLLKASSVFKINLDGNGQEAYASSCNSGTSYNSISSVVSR

For data set [4], the target named is Tyrosine-protein kinase Lck (Homo sapiens) (UniProt P06239). Kind of data set: Inhibition of human LCK at 10 uM using poly[Glu:Tyr] (4:1) as substrate after 120 mins [gamma-33P]-ATP by filtration method. In outline:
(§4)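 Radiometric kinase selectivity panel of 47 kinases, with compound at 10 μM. Data are means ± SD of two independent experiments.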

Data set [5] concerns the target T2, Death-associated protein kinase 1. The experiment in a line: Inhibition of human DAPK1 (1 to 363 residues) using KKLNRTLSFAEPG as substrate after 120 mins [gamma-33P]-ATP by filtration method. In a few lines: as §3
Target sequence in this assay (P53355 whole entry, the tested form may be a part): as above
Data set [6] addresses Platelet-derived growth factor receptor alpha (Homo sapiens) (UniProt P16234). Kind of data set: Inhibition of human PDGFRalpha at 10 uM using poly[Glu:Tyr] (4:1) as substrate after 120 mins [gamma-33P]-ATP by filtration method. In a few lines:
as §4

Data set [7] addresses T2, Death-associated protein kinase 1. Kind of data set: Inhibition of human DAPK1 (1 to 363 residues) at 10 uM using KKLNRTLSFAEPG as substrate after 120 mins in presence of 10 uM [gamma-33P]-ATP by filtration method relative to control. In outline:
as §2
Target sequence in this assay (P53355 whole entry, looked up, the tested form may be a part): as the sequence (P53355 whole entry, the tested form may be a part) above

Data set [8] deals with Platelet-derived growth factor receptor beta (Homo sapiens) (UniProt P09619). Kind of data set: Inhibition of human PDGFRbeta at 10 uM using poly[Glu:Tyr] (4:1) as substrate after 120 mins [gamma-33P]-ATP by filtration method. In outline: as §4
The target in data set [9] is Voltage-gated inwardly rectifying potassium channel KCNH2 (Homo sapiens, UniProt Q12809). The experiment in a line: Inhibition of red tracer binding to human ERG expressed in membranes preincubated for 10 to 15 mins followed by tracer addition measured after 3 hrs by fluorescence polarization assay.
Data set [10] deals with T2, Death-associated protein kinase 1. The experiment in a line: Inhibition of DAPK1 in HEK293 tau-BiFC cells assessed as reduction in forskolin-induced tau aggregation at 16 uM after 48 hrs by Hoechst staining based HCS analysis relative to control. The format is cell-based. In a few lines:
(§5)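 HEK293 tau-BiFC cells were given forskolin (30 μM) and compound in a 5-dose series (1, 2, 4, 8, 16 μM) for 48 h. BiFC fluorescence was quantified and a cellular IC50 was derived from the series.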
Target sequence in this assay (P53355 whole entry, looked up, the tested form may be a part): as the sequence (P53355 whole entry, the tested form may be a part) above

Data set [11] shares this target. The experiment in a line: Inhibition of DAPK1 in HEK293 tau-BiFC cells assessed as reduction in forskolin-induced tau aggregation after 48 hrs by Hoechst staining based HCS analysis. Type of data set: cell-based. In a few lines:
as §5
Target sequence in this assay (P53355 whole entry, the tested form may be a part): as above

Data set [12] in a line: Cytotoxicity against LPS-stimulated mouse BV2 cells assessed as cell viability at 10 uM after 24 hrs by MTT assay relative to control. As to conditions: read-out: Activity. The format is cell-based, BV-2. In a few lines:
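BV-2 cell viability was measured in the presence of compound together with LPS and expressed relative to control. Values are means ± SD of five independent experiments.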

Data set [13] addresses Calcium/calmodulin-dependent protein kinase type II subunit alpha (Homo sapiens) (UniProt Q9UQM7). Kind of data set: Inhibition of human CAMK2a at 10 uM using KKALRRQETVDAL as substrate after 120 mins [gamma-33P]-ATP by filtration method. In outline: as §4
Data set [14] has as its target Death-associated protein kinase 2 (Homo sapiens) (UniProt Q9UIK4). The experiment in a line: Inhibition of human DAPK2 at 10 uM using KKLNRTLSFAEPG as substrate after 120 mins [gamma-33P]-ATP by filtration method. In outline:
as §4

Data set [15] addresses T2, Death-associated protein kinase 1. Kind of data set: Inhibition of DAPK1 in HEK293 tau-BiFC cells assessed as reduction in forskolin-induced tau aggregation at 10 uM after 48 hrs by Hoechst staining based HCS analysis. The format is cell-based. In outline:
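HEK293 cells expressing tau-BiFC were exposed to compounds at 50, 10 and 1 μM with forskolin (30 μM) as the tau aggregation activator for 48 h. BiFC fluorescence intensity was quantified as the read-out. Data are mean ± SD.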
Target sequence in this assay (P53355 whole entry, looked up, the tested form may be a part): as the sequence (P53355 whole entry, the tested form may be a part) above

The next data set has as its system BV-2. The experiment in a line: Anti-neuroinflammatory activity in mouse BV2 cells assessed as inhibition of LPS-stimulated NO production at 10 uM preincubated for 1 hr followed by LPS stimulation for 23 hrs by Griess reagent based assay relative to control. The format is functional. In outline: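 Mouse BV-2 microglia were stimulated with LPS, with or without compound at 10 μM, and NO production was measured. Values are means ± SD of five independent experiments.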
On the technique in general: Griess reagent forms a coloured azo dye with nitrite.

The target of data set [16] is Serine/threonine-protein kinase pim-1 (Homo sapiens) (UniProt P11309). Kind of data set: Inhibition of human PIM1 at 10 uM using KKRNRTLTK as substrate after 120 mins [gamma-33P]-ATP by filtration method. In outline:
as §4

Data set [17] concerns the target T3, Serine/threonine-protein kinase 17A (Homo sapiens) (UniProt Q9UEE5).
T3 sequence (whole entry): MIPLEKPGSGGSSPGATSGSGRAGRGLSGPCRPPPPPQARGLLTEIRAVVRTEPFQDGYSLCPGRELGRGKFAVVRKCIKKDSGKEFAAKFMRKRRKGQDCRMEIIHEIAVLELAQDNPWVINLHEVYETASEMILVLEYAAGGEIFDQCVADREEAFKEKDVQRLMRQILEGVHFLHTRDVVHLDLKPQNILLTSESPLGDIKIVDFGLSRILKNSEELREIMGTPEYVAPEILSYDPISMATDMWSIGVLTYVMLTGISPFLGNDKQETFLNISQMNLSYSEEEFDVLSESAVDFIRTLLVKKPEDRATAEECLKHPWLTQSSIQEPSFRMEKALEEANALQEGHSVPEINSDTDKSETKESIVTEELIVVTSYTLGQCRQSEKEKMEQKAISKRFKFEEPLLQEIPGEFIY
Kind of data set: Inhibition of human DRAK1 at 10 uM using KKLNRTLSFAEPG as substrate after 120 mins [gamma-33P]-ATP by filtration method. In outline: as §4

Data set [18] deals with T1, Macrophage colony-stimulating factor 1 receptor. The experiment in a line: Inhibition of human CSF1R using poly[Glu:Tyr] (4:1) as substrate after 120 mins in presence of 1 uM [gamma-33P]-ATP by filtration method. In outline:
as §1

The target is the same in data set [19]. Kind of data set: Inhibition of human CSF1R using poly[Glu:Tyr] (4:1) as substrate after 120 mins in presence of [gamma-33P]-ATP by filtration method.
Data set [20] has as its target Tyrosine-protein kinase Lyn (Homo sapiens) (UniProt P07948). The experiment in a line: Inhibition of human LYN at 10 uM using poly[Glu:Tyr] (4:1) as substrate after 120 mins [gamma-33P]-ATP by filtration method. In a few lines: as §4

T1 sequence (P07333 whole entry): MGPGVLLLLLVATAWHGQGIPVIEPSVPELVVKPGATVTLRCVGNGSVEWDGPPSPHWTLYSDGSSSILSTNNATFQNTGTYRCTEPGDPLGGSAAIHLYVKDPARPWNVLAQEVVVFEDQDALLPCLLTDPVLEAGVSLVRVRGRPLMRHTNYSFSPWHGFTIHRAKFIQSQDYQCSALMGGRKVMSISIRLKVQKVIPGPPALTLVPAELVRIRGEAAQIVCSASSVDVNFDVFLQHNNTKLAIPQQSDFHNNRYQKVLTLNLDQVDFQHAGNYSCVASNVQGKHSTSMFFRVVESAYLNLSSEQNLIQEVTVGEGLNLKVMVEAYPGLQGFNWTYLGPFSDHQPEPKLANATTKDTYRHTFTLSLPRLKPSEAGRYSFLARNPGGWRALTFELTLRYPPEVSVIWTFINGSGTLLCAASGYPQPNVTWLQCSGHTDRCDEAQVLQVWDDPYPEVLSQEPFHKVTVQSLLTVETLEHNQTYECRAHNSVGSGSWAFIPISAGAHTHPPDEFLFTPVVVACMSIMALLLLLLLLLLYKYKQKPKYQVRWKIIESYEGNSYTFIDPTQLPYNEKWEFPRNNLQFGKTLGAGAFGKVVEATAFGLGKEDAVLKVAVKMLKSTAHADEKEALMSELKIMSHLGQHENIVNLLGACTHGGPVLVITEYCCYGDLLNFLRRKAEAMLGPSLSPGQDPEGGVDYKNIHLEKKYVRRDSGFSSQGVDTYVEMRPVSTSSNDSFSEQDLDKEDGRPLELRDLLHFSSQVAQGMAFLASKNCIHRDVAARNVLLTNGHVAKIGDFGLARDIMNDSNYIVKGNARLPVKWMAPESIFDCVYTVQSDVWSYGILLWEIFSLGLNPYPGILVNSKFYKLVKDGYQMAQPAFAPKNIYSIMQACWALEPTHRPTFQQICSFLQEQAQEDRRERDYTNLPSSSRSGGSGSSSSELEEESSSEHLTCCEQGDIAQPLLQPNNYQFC
Sequence of Tyrosine-protein kinase Lyn (Homo sapiens) (P07948 2-512 limits assumed): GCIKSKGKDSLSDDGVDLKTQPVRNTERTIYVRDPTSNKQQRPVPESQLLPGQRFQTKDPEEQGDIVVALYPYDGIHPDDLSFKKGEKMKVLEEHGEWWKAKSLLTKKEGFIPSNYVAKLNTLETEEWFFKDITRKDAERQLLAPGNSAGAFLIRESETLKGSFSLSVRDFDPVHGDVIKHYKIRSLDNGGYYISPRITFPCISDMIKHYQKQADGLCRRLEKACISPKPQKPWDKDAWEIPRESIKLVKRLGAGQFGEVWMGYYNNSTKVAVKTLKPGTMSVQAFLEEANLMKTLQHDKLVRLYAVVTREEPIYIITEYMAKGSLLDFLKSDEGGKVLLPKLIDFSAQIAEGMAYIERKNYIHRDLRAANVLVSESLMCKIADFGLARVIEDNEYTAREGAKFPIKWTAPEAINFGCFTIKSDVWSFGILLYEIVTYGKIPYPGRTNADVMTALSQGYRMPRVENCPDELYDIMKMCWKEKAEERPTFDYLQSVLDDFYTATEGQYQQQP
Sequence of Calcium/calmodulin-dependent protein kinase type II subunit alpha (Homo sapiens) (Q9UQM7 whole entry): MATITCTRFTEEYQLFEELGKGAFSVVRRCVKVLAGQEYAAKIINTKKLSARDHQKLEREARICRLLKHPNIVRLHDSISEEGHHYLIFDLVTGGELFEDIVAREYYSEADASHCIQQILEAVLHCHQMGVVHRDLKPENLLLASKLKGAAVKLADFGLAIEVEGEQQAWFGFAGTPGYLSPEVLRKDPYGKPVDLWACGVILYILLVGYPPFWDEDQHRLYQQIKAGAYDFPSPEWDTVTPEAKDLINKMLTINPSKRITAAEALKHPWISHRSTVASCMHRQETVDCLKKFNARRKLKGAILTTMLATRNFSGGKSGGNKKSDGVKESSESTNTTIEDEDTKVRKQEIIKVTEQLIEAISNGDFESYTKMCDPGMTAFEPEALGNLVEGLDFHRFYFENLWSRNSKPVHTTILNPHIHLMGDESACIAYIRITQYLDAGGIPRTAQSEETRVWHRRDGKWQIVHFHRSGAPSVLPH

`COc1ccc(Oc2nc(Nc3ccc(N4CCOCC4)nc3)ncc2NC(=O)c2cc(OC)cc(OC)c2)cc1`: the IC50 is 273 nM in data set [1]; 1250 nM in [3]; 17100 nM in [9]; 5000 nM in data set [11]; 69 nM in [18]. Further, the inhibition in data set [2] came out at 77.9%; in data set [7], 66.2%; in data set [10] it was 100%. Also, the inhibition entry in data set [4], in data set [15] and in data set [20] was “Active” throughout. Also, the Ki in data set [5] is 581 nM; in data set [19] it was 129 nM. The inhibition entry in [6], in data set [8], in data set [13], in [14], in data set [16] and in [17] was “inactive” in each case. Also, the viability at 24 h, 10 µM in data set [12] is > 92%. In addition, in the data set with BV-2, the inhibition at 10 µM was 55%.

What is called IC50 is the midpoint of a concentration-inhibition curve. A word on the inhibition: it is how much of the control response was suppressed. As a reminder, the Ki is the equilibrium dissociation constant of an inhibitor or competing ligand from its target.
